Screens deposited in PubChem by Broad Institute.
Sampled rows, rich in hits. Any-hit rate of the full collection: about 2.9%.
SIRT5 block = inhibitors of human sirtuin-5 desuccinylase | Purified SirT5, succinyl-peptide AMC, trypsin-coupled fluorescence | inhibition, % at 15 µM | 330,000 tested, 1.1% active; in the data active means inhibition above about 15%; inconclusive means no clear call, values can overlap the other calls
E-sel inducer = E-selectin induction on HUVECs; P16581; HUVEC E-selectin immunofluorescence imaging; normalized: neutral wells 0, TNF-alpha wells 100; activation, % at 7.58 µM; 260,000 tested, 0.37% active;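 active means mean E-selectin-positive cell signal at least 10% of the positive control, reached in at least 60% of replicates, without over 20% cell loss; inconclusive means no rule given, readout overlaps actives, possibly toxicity-flagged; inactive means the rest, including those meeting only one limit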
Target sequence (P16581 whole entry, looked up): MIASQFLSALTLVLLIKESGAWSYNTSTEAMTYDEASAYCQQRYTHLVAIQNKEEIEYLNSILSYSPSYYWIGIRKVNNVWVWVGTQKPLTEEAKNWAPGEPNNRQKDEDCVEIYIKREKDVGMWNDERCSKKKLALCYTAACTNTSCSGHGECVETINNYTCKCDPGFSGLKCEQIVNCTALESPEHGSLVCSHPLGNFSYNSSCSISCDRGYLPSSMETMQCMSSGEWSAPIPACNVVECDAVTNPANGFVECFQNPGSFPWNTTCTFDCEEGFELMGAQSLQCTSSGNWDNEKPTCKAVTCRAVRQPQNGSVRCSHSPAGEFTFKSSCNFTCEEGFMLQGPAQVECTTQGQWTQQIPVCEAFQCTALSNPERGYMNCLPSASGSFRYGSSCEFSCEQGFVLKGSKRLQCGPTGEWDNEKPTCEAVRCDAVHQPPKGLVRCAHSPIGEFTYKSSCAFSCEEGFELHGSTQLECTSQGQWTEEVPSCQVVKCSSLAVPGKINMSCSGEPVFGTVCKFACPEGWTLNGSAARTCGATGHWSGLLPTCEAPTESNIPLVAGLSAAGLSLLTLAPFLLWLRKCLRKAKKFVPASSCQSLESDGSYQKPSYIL
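Assay system: HUVEC primary endothelial cells. Input: 3,000 HUVEC seeded per well. Doses: one compound dose added by pin transfer. Read-out basis: % PE-positive cells. Benchmarks: TNF-alpha high, DMSO low. Detection: immunofluorescence imaging. Buffer or medium: EGM-2, gelatin.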
DENV2 CPE = inhibitors of DENV2 cytopathic effect; DENV2-infected cells, cytopathic effect rescue, plate reader; CPE inhibition, % at 9.99 µM; 350,000 tested, 1.7% active; in the data active means CPE inhibition above about 20%, passing the limit was not always enough; inconclusive means no clear call, values can overlap the other calls; tested in BHK-21 cells;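 further: 0% = median of neutral control wells and 100% = median of positive control wells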
The depositor's hits bear a star; u = inconclusive; x = no result shown.

SMILES | SIRT5 block | E-sel inducer | DENV2 CPE
CCc1cccc(CC)c1NC(=S)N1CCn2cccc2C1c1ccncc1 (stereo not drawn) | 17.3* | 0.0 | -0.3
COc1cccc(C2(c3cccc(OC)c3)CC2C(=O)Nc2ccccc2Cl)c1 (stereo not drawn) | -1.8 | x | 6.7
O=C(C[C@@H]1C=C[C@@H](NC(=O)Nc2ccc(C(F)(F)F)cc2)[C@H](CO)O1)NCc1ccccn1 | 2.4 | 0.0 | -1.7
COc1cccc(-c2ccc3c(c2)[C@@H]2[C@@H](CCN2C(=O)c2ccccc2F)[C@@H](CO)N3C)c1 | 2.1 | 2.3 | 1.4
C[C@H](CO)N1C[C@H](C)[C@@H](CN(C)Cc2ccccc2)Oc2ccc(NS(=O)(=O)c3cccs3)cc2CC1=O | 3.8 | 0.3 | -5.5
C[C@@H]1CN([C@@H](C)CO)C(=O)CCCn2nncc2CO[C@@H]1CN(C)S(=O)(=O)c1ccccc1F | -5.6 | -6.7 | -1.8
Cc1ccc(-c2c[n+](CC(=O)N3c4ccccc4Sc4ccccc43)c3n2CCC3)cc1 | -4.6 | 0.7 | -2.2
Cc1ccc(/C=N/OC(=O)c2nn(C)cc2Cl)cc1 | 0.0 | x | -2.1
O=C(c1ccc(Br)o1)N(Cc1ccccc1)Cc1ccccc1 | 12.9 | 0.0 | x
Brc1cnc2nc(SCc3nc4ccccc4[nH]3)[nH]c2c1 | -0.5 | 52.8* | u
COc1ccc(C#Cc2ccc3c(c2)O[C@H](CN(C)C(=O)Nc2cccc(OC)c2)[C@@H](C)CN([C@H](C)CO)S3(=O)=O)cc1 | 16.9* | 0.3 | -7.2
C=CCOC(=O)C1=C[C@H](c2ccccc2)[C@@H](CCCO)[C@H](OCC)O1 | 4.0 | -0.2 | 6.0
Cn1c(=O)c(=O)n(C)c2cc(S(=O)(=O)N3CCN(C4CCCCC4)CC3)ccc21 | x | 0.7 | -8.9
CN(C)S(=O)(=O)c1cccc(-c2csc(=Nc3ccccc3)n2CCCN2CCOCC2)c1 | -4.1 | x | -2.1
O=C(Cn1c(=O)[nH]c2sc3c(c2c1=O)CCCC3)NCC1CCCO1 (stereo not drawn) | -1.1 | x | -9.5
CCCNC(=O)Nc1ccc2c(c1)C(=O)N(C)C[C@@H](OC)[C@H](C)CN(C)[C@@H](C)CO2 | -4.7 | 0.3 | -1.2
C[C@@H]1CCCCO[C@H](CN(C)C(=O)Nc2ccc(C(F)(F)F)cc2)[C@@H](C)CN([C@@H](C)CO)C(=O)c2cc(NC(=O)Cc3ccccc3)ccc2O1 | x | 0.4 | 42.2*
C[C@@H]1CCCCO[C@@H](CN(C)S(=O)(=O)c2cn(C)cn2)[C@H](C)CN([C@@H](C)CO)C(=O)c2cc(NS(=O)(=O)c3ccc(Cl)cc3)ccc2O1 | -5.7 | x | 28.2*
C[C@H](CO)N1C[C@H](C)[C@@H](CN(C)C(=O)Cc2ccccc2)Oc2cc(C3=CCCCC3)ccc2S1(=O)=O | 10.7 | 0.3 | -8.1
Cc1ccccc1S(=O)(=O)N1C[C@@H](O)COC[C@H]2O[C@@H](CC(=O)N3CCOCC3)CC[C@@H]21 | 0.0 | -0.1 | 10.2
CC(C)CCN1C(=O)c2ccc(C(=O)Nc3ccc(O)cc3C(=O)O)cc2C1=O | 1.5 | -0.1 | -5.2
O=C(CC(F)(F)F)N1C[C@H]2[C@@H](c3ccccc31)[C@@H](CO)N2Cc1cccnc1 | 4.7 | 0.1 | 27.2*
CN(C)C(=O)c1cccc(-c2ccccc2[C@@H]2[C@@H](C#N)N(C(=O)C3CC3)[C@@H]2CO)c1 | 3.6 | 0.0 | 45.6*
COC(=O)c1c(NC(=O)c2ccc(N(C)S(=O)(=O)c3ccc(C)cc3)cc2)sc2c1CCCC2 | -5.0 | x | 9.1
S=C1NCCN1CC1CCN(CC2CCCC2)CC1 | x | -0.4 | 5.5
SMILES | SIRT5 block | E-sel inducer | DENV2 CPE
C[C@H](CO)N1C[C@H](C)[C@H](CN(C)S(=O)(=O)c2ccccc2)Oc2c(NC(=O)Nc3cccc4ccccc34)cccc2C1=O | x | 0.9 | -6.3
CN(C)C(CNC(=O)C1CCN(S(=O)(=O)c2cccc(Cl)c2Cl)CC1)c1ccccc1 (stereo not drawn) | -5.1 | 0.3 | -1.5
COC(=O)c1sc2nc(C)cc(C)c2c1N | 0.9 | x | 2.3
O=C(NCC1CC1)c1cc2c(c(-c3cccc(-c4ccccc4F)c3)n1)[C@H](CCO)N(C(=O)CC1CC1)C2 | 4.1 | -3.7 | -2.4
Cc1cc(-c2onc(C)c2C(N)=O)no1 | -4.2 | x | 7.9
CCOC(=O)C1CN(S(=O)(=O)c2ccc(Cl)cc2)c2cc(S(=O)(=O)CC)ccc2O1 (stereo not drawn) | -0.7 | x | 2.1
OC[C@@H]1[C@@H](c2ccc(C#Cc3ccccc3F)cc2)[C@H]2CN(CC3CCOCC3)CCCCN12 | 1.9 | 0.3 | -25.6
CC(C)C[C@H](NC(=O)C1CC(=O)N(c2ccc3c(c2)OCO3)C1)C(=O)NCc1ccco1 (stereo partly drawn) | -0.5 | x | -2.2
COc1ccc(/C=N/NC(=S)Nc2cccc(C(=O)O)c2)cc1OC | 1.9 | -0.5 | 3.0
C[C@H](CO)N1C[C@H](C)[C@@H](CN(C)C)Oc2c(NC(=O)c3cnccn3)cccc2C1=O | -2.1 | x | 29.7*
COc1ccc(CN(C)CC(=O)Nc2sc3c(c2C#N)CCC3)c(OC)c1 | 15.3* | x | 0.3
COc1cc(C(=O)N[C@H](C(=O)NC2CCCc3ccccc32)C(C)C)cc(OC)c1OC (stereo partly drawn) | -0.8 | x | 11.7
COCC(=O)N(C)C[C@@H]1Oc2ncc(-c3ccc(C)cc3)cc2C(=O)N([C@@H](C)CO)C[C@H]1C | 1.9 | 0.6 | -3.6
COc1ccccc1C(=O)Nc1ccc2c(c1)C(=O)N(C)[C@H]1CC[C@H](CC(=O)Nc3cccc(C(C)C)c3)O[C@@H]1CO2 | 19.0* | -0.2 | -4.4
CO[C@@H]1CN(C)C(=O)c2ccc(NC(=O)c3ccccc3)cc2OC[C@@H](C)N(C(=O)C2CC2)C[C@H]1C | 3.4 | 1.9 | 25.5*
OCCNCCCCOc1cccc(Br)c1 | 1.8 | x | 39.1*
COc1cccc(-c2ccc3c(c2)[C@@H]2[C@@H](CCN2C(=O)c2ccccc2F)[C@H](CO)N3C)c1 | 20.1* | -0.1 | 3.1
CC(=O)Nc1cccc(OCCCNC(=O)c2ccc(C(C)(C)C)cc2)c1 | -0.2 | x | 31.4*
C[C@@H]1CN([C@@H](C)CO)S(=O)(=O)c2ccc(-c3ccccc3)cc2O[C@H]1CN(C)CC1CCCC1 | -0.6 | 1.5 | 38.8*
Cc1cc(C)c2nc(N3CCC(C(=O)NCC4CCCO4)CC3)sc2c1 (stereo not drawn) | 27.5* | -0.3 | 0.3
CNC(=S)NNC(=O)c1sc(-c2cc(C)on2)nc1C | -5.8 | x | -0.4
O=C(COc1ccc(Br)cc1Cl)c1ccc[nH]1 | -4.0 | 0.4 | 6.5
CCCNC(=O)N1CC2(CCN(C(=O)CC)CC2)c2c(n(C)c3cc(OC)ccc23)[C@@H]1CO | 7.8 | -0.4 | 8.5
Cc1[nH]c2ccccc2c1/C=N/NC(=O)c1cc(C(C)(C)C)[nH]n1 | 3.8 | -0.3 | 56.5*
C[C@@H]1CCCCO[C@@H](CN(C)Cc2ccc(Cl)c(Cl)c2)[C@@H](C)CN([C@H](C)CO)C(=O)c2cc(NC(=O)Nc3ccc(C(F)(F)F)cc3)ccc2O1 | -2.0 | -0.2 | -6.2
CCS(=O)(=O)NC[C@H]1[C@@H](c2ccccc2)[C@@H](CO)N1CC1CCCC1 | 2.8 | 0.2 | 9.3
CN1C(=O)c2cc(NC(=O)c3ccc(F)c(F)c3)ccc2OC[C@H]2O[C@H](CC(=O)N3CCCCC3)CC[C@@H]21 | 2.2 | 0.1 | u
O=C(Nc1cccc(-n2cnnn2)c1)C1CCCN(C(=O)Cc2cccc(Cl)c2)C1 (stereo not drawn) | -2.6 | x | 60.5*
